These results are taken from the RNAGym collection of RNA variant scans (doi:10.1126/science.aae0568).

This sample holds only a part of the variants without activity.

B1: tRNA (parent)
chain: GUUCCGUUGGCGUAAUGGUAACGCGUCUCCCUCCUAAGGAGAAGACUGCGGGUUCGAGUCCCGUACGGAACG

Variants of B1 are the subject of the data set. Kind of data set: yeast fitness relative to wild type (ratio to wild type); higher = fitter; tRNA-Arg(CCU), competitive growth, 37 C, YPD. The gist of the method: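 Genotype frequency changes were the basis for Darwinian fitness relative to wild type. The frequencies came from 100-nucleotide paired-end sequencing of gene amplicons from the start population and each end population of pooled yeast strains with tRNA-Arg(CCU) gene variants at the native locus. Competition ran in YPD at 37°C for 24 hours in six replicates, genotypes needed ≥ 100 starting reads, and estimates < 0.5 were set to 0.5.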
GUCCCGUUGGCGUAAUGGUAACGCGUCUCCCCUCUAAGGAGUAGACUGCGGGUUCGAGUCCCGUACGGAACG: the yeast fitness was found to be 0.563.
The same measure for GUACCGUUGGCGUAAUGGUACCGCUUCUCCCUCCUAAGGAGACGACUGCGGGUUCGAGUCGUGUACGGAACG: at most 0.5; for GUUCCGUUGGCGUAAUGGUAACGCGUCUCCCUCCGAAGGAGAAAACUGCGGGUUCGAGUCCCGUACGGAACG: 0.509.
Next, GUUCCGUCGGGGUAAUGGUAACGCGUCUCCCUCCUAAGGAGAAGACUGCGGGUUCGAGUCCCGUACGGAACG: 0.686; GUUCCGUUGGCGUAAUGGUAAUGCGUCUCCCUCCUAGGGAGAAGUCUGCGGGUUCGAGUCCCGUACGGAACG: 0.547.
The same measure for GUUCCGUUGGCGUAGUGGUAACGCGUCUCCCUCCUAAGGCGAAGACUGCAGGUUCGAGUCCCGUACGGAACG: at most 0.5; for GUUACGUUGGCGUAAUGGUAACGGGUCUCCCUCCUAAGGAGAAGACUGCGGGUUCGAGUCCCGUACGGAACG: 0.714; for GUUGCGUUGGUGUAAUGGUAACGCGUCUGCCUCCUAAGGAGAAGACUGCGGGUUCGAGUCCCCUAUGGAACG: at most 0.5.
GUUCCGUUGGCGUAAUGGUAACGCAUCUCCCUCCUAAGGCGAAGACUGCGGGUUCGAGUCCCGUACGGAACG: the yeast fitness came to 0.839.
Next, GUUCCGUUGGCGUAAUGGUGACGCGUCACGCUCCUAAGGAGAAGACUGCGGGUUCGAGCCCCGUACGGAACG: at most 0.5; GUUCCGUUGGCGUAAUGGUAUCGCGUCUCCCUCCUAAGGAGAAGACUGCGGGCUCGCGUCCCGUACGGAACG: 0.619; GUUCCGCUGGCGUAAUGGUAACGCGUCUCCCUCCUAAGGAGAAGACUGCGGGUUAGAGUCCCGUACGGAACG: 0.567.
For GUUCCGUUGGCGUAAUGGUAACGCGUCUCCCUCCUAAGGAGAAGACUGCGGGUUCGAGUCCCCUACGGUACG, the yeast fitness was 0.709.
Next, GUUCCGUUGCCGUAAUGGUAACGCGUCUCCCUCCUAAGGAGAAGACUGCGGGUUCGGGUCCCGUACGGUACG: 0.559.
The same measure for GCUCCGUGGGCGUAAUGGUAACGCGUCUCCCUCCUAAGGAGAAGACUGAGGGUUUGAGUCCCGUAAGGCACG: at most 0.5.
Regarding GUUAAGUUGGCGUAAUGGUAACGCGUCUCCCUCCUAAGGAGUAGACUGCGGGUUCGCGUCUCGUUCGGAACG, the yeast fitness is at most 0.5.
The same measure for GUUCCGUUGGCGUAUUGAUAACGCGUCUCCCUCCUAAGGAGAAGACUGCGGGUUCGAAUCCCGUACGGAACG: at most 0.5; for GUUCCGUUGGCGCAAUGGUAACGCGUCUACCUACCAAGGAGAAGACUGCGAGUUCGAGUCCCGUACGGAACG: at most 0.5.
The same measure for GUUCCGUUGCCGAAAUGGUAACGCAUCUCCCUCCUAAGGAGAAGACUGCGGGUUCGAGUCCCGUACGGAACG: 0.534; for GUUCCGUUGGCGUAAUGGUAACGCGUCUACCUCCUAAGGAGAAGACUGCGGGUUCCGGUCCCGUACGUAACG: at most 0.5; for GUUCCGUUGACGUAAUGGUAACGCUUCUCCCUCCUUAGGAGAGGACUGCGGGUUCGAGUUCCGUACGGAACG: at most 0.5.
The same measure for GUUCUGUUGGCGUAAUGGUAACGCGUCUCCUUCUUAAGGAGAAGACUGCGGGUUCGAGUCCCGUACGGAACG: at most 0.5; for GUUCCGUUGGCGUAAUGGUGACGCGUCUCCCUCCUAAGGAGAAGACUGCGGGUUCCAGUCCCGUACGGAACG: 0.61.
On to GUUCCGUUGGCGUACUGGUAACGCGUCUCCCUCCUAAGGAGAACACUGCGGGUUCGAGUCCCGUACGGAACG, for which the yeast fitness worked out at 0.684.
The same measure for GUUCCGUUGGCGUACUGGUCACGCGUCUCCCUCCUAAGGAGAAGACUGCGGGUUCGAGUCCCGUUCGGAACG: at most 0.5.
In the case of GUUCCGUUGGCGUAAUGGUAACGCGUCUCCCUCCUAAGGAGCAGACUGUGGGUUCGAGUCCCGUACGGAACG, the yeast fitness was 0.939.
Next, GUUCCGUUGGCGUAAUGGUAGCGCGUCUCCCUCCUAAGGAGAAGACUGCGGGUUCGUGUCCCGUACGGAUCG: 0.582; GUUUCGUUAGCGUAAUGGUAACGCGUCUCCCUCCUAAGGAGAAGACUGCGGGUACGAGUCCCGUACGGAACG: at most 0.5; GUUGCGUUGGCGUAAUGGUAACGCGUCUCCCUCCUAAGGAGAAGACUGCGGGUUCGAGUUCCGUACGGAACG: 0.817.
As for GUUCCGUUGGCGUAAUGGUAACGCGUCUCCCACCUAAGGAGAAGACUGCGGGUUCGAGUCCCGUACGGUACG, the yeast fitness is 0.958.
Turning to GUUCCGCUGGCGUAAUGGUAACGCGUCUCCCUCCUAAGGAGAAGUCUGCGGGUUCGAGUCCCGUACGGAACG, the yeast fitness is 0.837.
The same measure for GUUCCGUUGGCGUAAUGGUAACGCGUCUCCCUCCUAAGGAGAAGUCAGCGGGUUCGAGUGCCGUACGGAACG: at most 0.5.
Next, GUUCCGUUGGCGUAAUGGUAUCGCGUCUCCCUCCUAAGGAGGAGACUGCGGGUUCGAGUCCCGUACGGAACG: 0.583.
The same measure for GUUCCGAUGGCGUAAUGGUCGCACGUCUCCCUCCUAAGGAGAAGACUGCGGGUUCAAGUCCCGUACGGAACG: at most 0.5.
For GUUCCGUUGCCGUAAUGGUAACGCGUCUCCCUCCUAAGGGGAAGACUGCGGGUUCGAGUCCCGUACGGAACG, the yeast fitness was 0.588.
In the case of GUUCCGUUGGCGUAAUGGUAGCGCGUCUCCCUCCUAAGGAGGAGGCUGCGGGUUCGAGUCCCGUACGGAACG, the yeast fitness came out at 0.989.
The same measure for GUUCCGUUGGCGUAAUGGUAACGCGUCUCUCUCCUAAGGAGCAGACUCCGGGUUCGAGUCCCGUCCGGAACG: at most 0.5; for GUUCCGUUGGUGUAAUGGUAACGCGUCUCCCUCCUAAGGAGUGGACUGCGGCUUCGAGUGCCGUACGGAACG: at most 0.5.
